Screens (PubChem BioAssay)
TRPC4 block = TRPC4 (mouse) channel inhibition. hit rate 0.39% among 300,000. B-score at 10 µM. Q9QUQ5. AID 2247. HEK293 TRPC4beta/mu-opioid, DAMGO-evoked Fluo4 calcium flux; hits give low values;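 active = B-score over 3 SD under the library average, no early fluorescence shift, positive overall ratio signal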
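Assay system: Stable TRPC4beta/mu-opioid receptor HEK293 cells | Reagent: DAMGO in two steps, submaximal then maximal | Compound dosing: Single concentration per test compound | Signal: Fluo4 Ca2+ flux fluorescence | Evaluation: Per-well B score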
DNA FID counter = fluorescent intercalator displacement, NS3 helicase counter-screen; DNA fluorescent intercalator displacement, fluorescence; inhibition, % at 7.9 µM; hit rate 0.17% among 290,000; AID 1845; in the data active = inhibition above about 37%;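 also: higher means more ethidium bromide displaced from hairpin DNA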
TRPC6 inhibitor = blocks the mouse TRPC6 cation channel; HEK293-TRPC6, membrane potential dye, ACh-evoked depolarization; hits give low values; B-score at 10 µM; Q61143; hit rate 1.1% among 310,000; AID 2553;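 active = B-score under library mean minus 3 SD, initial fluorescence not abnormally high, positive integrated signal ratio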;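 also: B-score derived from integrated fluorescence ratio over the kinetic read; more negative B-score means stronger inhibition of depolarization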
Target sequence (Q61143 whole entry, looked up): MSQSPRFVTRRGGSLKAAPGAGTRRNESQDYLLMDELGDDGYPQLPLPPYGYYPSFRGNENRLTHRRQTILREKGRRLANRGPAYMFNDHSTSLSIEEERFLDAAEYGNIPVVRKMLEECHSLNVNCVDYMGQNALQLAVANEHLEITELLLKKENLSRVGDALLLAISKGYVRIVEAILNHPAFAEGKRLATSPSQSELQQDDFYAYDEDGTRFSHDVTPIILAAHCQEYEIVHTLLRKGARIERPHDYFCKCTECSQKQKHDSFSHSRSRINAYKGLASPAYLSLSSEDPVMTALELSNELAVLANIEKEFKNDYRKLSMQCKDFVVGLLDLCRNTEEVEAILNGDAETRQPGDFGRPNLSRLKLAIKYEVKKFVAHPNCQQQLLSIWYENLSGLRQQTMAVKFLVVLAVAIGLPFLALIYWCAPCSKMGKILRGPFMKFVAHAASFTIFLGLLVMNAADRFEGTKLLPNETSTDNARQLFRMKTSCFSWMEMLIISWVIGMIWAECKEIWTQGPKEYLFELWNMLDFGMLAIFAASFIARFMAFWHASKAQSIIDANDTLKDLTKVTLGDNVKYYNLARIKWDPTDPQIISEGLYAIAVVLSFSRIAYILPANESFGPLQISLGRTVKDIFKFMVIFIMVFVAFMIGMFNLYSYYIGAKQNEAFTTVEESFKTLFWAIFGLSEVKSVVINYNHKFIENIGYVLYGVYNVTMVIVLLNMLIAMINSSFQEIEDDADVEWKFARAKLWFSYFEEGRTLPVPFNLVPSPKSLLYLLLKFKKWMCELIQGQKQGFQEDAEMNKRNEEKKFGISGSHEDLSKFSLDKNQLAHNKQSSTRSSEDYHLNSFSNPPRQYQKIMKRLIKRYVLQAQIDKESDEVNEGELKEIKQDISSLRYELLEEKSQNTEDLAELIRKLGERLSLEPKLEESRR
TRPC4 potent = TRPC4 (mouse) allosteric potentiation; B-score at 10 µM; Q9QUQ5; HEK293 TRPC4beta/mu-opioid, DAMGO EC20, Fluo-4 Ca2+ flux; hits give high values; AID 2227; hit rate 0.42% among 310,000;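 active = B-score of calcium response area above 5 SD of library B-scores, with initial fluorescence ratio within 5 SD of library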
TRPC4 act = TRPC4 (mouse) channel activation. Q9QUQ5. hit rate 0.49% among 310,000. B-score at 10 µM. HEK293 TRPC4beta/mu-opioid, Fluo4 calcium fluorescence; hits give high values;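 active = B-score above 5 SD of library B-scores, and initial fluorescence ratio not above library mean plus 5 SD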;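 also: positive B-score marks a calcium rise read as TRPC4 activation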
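Material: TRPC4beta and mu-opioid receptor HEK293 stable cells | Incubation: 45 min room-temperature Fluo4 loading, 110 s read | Detection: Kinetic Fluo4 calcium fluorescence | Measure: Integrated baseline-normalised fluorescence ratio, converted to per-well B score | Benchmarks: Low control buffer alone, high control maximal DAMGO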
TRPC6 act = mouse TRPC6 channel activation. Q61143. HEK293-TRPC6 membrane potential dye fluorescence; hits give high values. B-score at 10 µM. hit rate 0.13% among 310,000. AID 2550;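 active = B-score of the integrated fluorescence ratio above library mean plus 3 SD, and starting fluorescence ratio within library mean plus 5 SD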;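 also: higher score means more depolarization so channel activation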
Numbers stand for hits; i = inactive; nt = no result shown. In the library only some 2.3% were active in any assay of this set; here they are far more common.

SMILES	TRPC4 block	DNA FID counter	TRPC6 inhibitor	TRPC4 potent	TRPC4 act	TRPC6 act
O=C(NC(=S)Nc1ccccc1)c1ccc(Br)o1	i	i	i	i	i	i
Cc1ccc(Nc2nc(NCCCN3CCOCC3)nc(N)c2[N+](=O)[O-])cc1	-6	i	i	i	i	i
CCOC(=O)C1(Cc2ccccc2)CCN(Cc2cn[nH]c2-c2ccccc2)CC1	i	i	i	i	126	i
Cc1ccc2c(c1)N(C(=O)CCC(=O)NCc1cccc(Cl)c1)CC(C)O2 (configuration not stated)	-7	i	i	i	i	i
CCCC1(c2ccccc2)NC(=O)N(CC(=O)Nc2cc(C)ccc2OC)C1=O (configuration not stated)	i	i	i	i	i	i
O=S(=O)(c1ccc(-n2cnnn2)cc1)N1CCC(N2CCCCC2)CC1	i	i	i	12	i	i
Cc1ccc2oc(C(=O)N(C)Cc3ccc(C)o3)c(C)c2c1	-6	i	i	i	i	i
N#Cc1ccc(N2CCCNCC2)nc1	i	i	i	i	44	i
CC1(C)CC(=O)C(C=NCCN2CCN(C(=O)CCl)CC2)=C(O)C1	i	i	i	34	i	i
Oc1c(Br)cc(Br)c(/C=N/n2c(-c3ccccc3)n[nH]c2=S)c1Br	i	i	i	28	i	i
CNCC(=O)Nc1ccc(Cl)c(C(F)(F)F)c1	i	i	i	28	i	i
O=C(Nc1ccccc1N1CCN(C(=O)c2ccccc2)CC1)c1ccc(Cl)cc1	i	i	i	i	i	i
CC(C)(C)NC(=O)CN(Cc1ccco1)C(=O)CCC(=O)Nc1nccs1	i	i	i	i	i	i
COc1cc2c(cc1OC)C(C)N(CCc1ccc(Cl)cc1)CC2 (configuration not stated)	-6	nt	i	i	i	i
CCCCOc1ccc(C(=O)OCC(=O)N2CCOCC2)cc1	i	i	i	i	i	i
CC1Sc2ccc(S(=O)(=O)N3CCC(C(=O)N(C)Cc4ccccc4)CC3)cc2NC1=O (configuration not stated)	i	i	i	i	i	i
COc1cccc(-c2nn(-c3ccccc3)cc2CN(C)C(C)c2ccncn2)c1 (configuration not stated)	-6	i	i	i	51	i
COc1ccccc1NC(=O)CCN1C(=O)C2CC=CCC2C1=O (configuration not stated)	i	i	i	i	i	i
CCCCN1/C(=C/c2ccc3ccccc3[n+]2CC)Sc2ccccc21	i	i	i	i	204	i
CC(C)C(OC(=O)CN1C(=O)c2ccccc2C1=O)C(=O)NC1CCCC1 (configuration not stated)	i	i	i	i	i	i
Clc1ccc2c(c1)CCc1cccnc1C2=C1CCNCC1	i	i	-6	i	i	i
CCc1ccc(CNC(=O)c2cc3c(C)nc4ccccc4c3o2)cc1	i	i	i	i	i	i
CCCCN(C)CCC(=O)Nc1ccc2c(c1)CCC2	i	i	i	i	63	i
CN(C)CCn1c(N)nc2ccccc21	i	i	i	13	i	i
Cn1c(N2CCC(C(N)=O)CC2)nc2c1c(=O)n(Cc1ccc(Br)cc1)c(=O)n2C	i	i	i	15	i	i
SMILES	TRPC4 block	DNA FID counter	TRPC6 inhibitor	TRPC4 potent	TRPC4 act	TRPC6 act
CCC(CC)c1nnc(NC(=O)CCc2ccccc2OC)s1	i	i	i	i	i	i
COc1ccc(CN2CCNC(=O)C2CC(=O)NC2CCCC2)c(C)c1C (configuration not stated)	-6	i	i	i	i	i
Cc1cccc2cc3c(NC(=O)C(C)(C)C)nn(CC(C)C)c3nc12	i	i	i	i	i	i
O=C(NCCCn1ccnc1)c1ccc(C(F)(F)F)cc1	i	i	i	i	i	i
CCCCN(CC)CCNC(=O)c1cc2cc3ccc(Cl)cc3nc2o1	i	i	i	13	103	i
Cc1ccc(-n2cc(CNCC3CC(=O)N(C4CC4)C3)c(-c3cccc(C)c3)n2)cc1 (configuration not stated)	i	i	i	i	153	i
O=C(CN1CCN(CCN2C(=O)c3cccc4cccc(c34)C2=O)CC1)c1ccc(Cl)cc1	nt	i	nt	nt	nt	nt
O=C(CN1C(=O)NC2(CCOc3ccccc32)C1=O)c1ccc(F)cc1 (configuration not stated)	i	nt	i	i	i	i
CSC(C1CCCC1)n1nnc2ccccc21 (configuration not stated)	i	nt	i	i	i	i
CC(C)(C)n1nc2c(c1NC(=O)c1ccc([N+](=O)[O-])cc1)CS(=O)(=O)C2	i	i	i	i	i	i
CC1=NN(C(=O)COc2ccc(C)c(C)c2)C(O)(c2ccc(Cl)cc2)C1 (configuration not stated)	i	i	i	22	i	i
Cc1cccc(Cn2c(=O)c3c(nc4n3CCCN4Cc3ccccc3)n(C)c2=O)c1	i	i	i	20	i	i
CCOC(=O)C1=C(C)N(C)C(=S)NC1c1ccccc1Cl (configuration not stated)	i	i	i	i	i	i
O=C(Nc1ccccc1N1CCOCC1)c1cccnc1Cl	i	47	i	i	i	i
Cc1cc(C(=O)NCCCN2CCN(c3cc(Cl)ccc3C)CC2)n(-c2ccccc2)n1	-6	i	i	i	i	i
CCOc1ccc2c(c1)-c1c(ssc1=S)C(C)(C)N2C(=O)CSC1=NCCS1	i	i	i	i	i	i
CN(C(=O)c1cnccn1)c1c(N)n(Cc2ccccc2)c(=O)[nH]c1=O	i	nt	i	i	i	i
CC(C)Cn1c(CN(C)Cc2ccccc2)nc2c1c(=O)n(C)c(=O)n2C	i	i	i	i	i	i
COC(=O)/C(C#N)=C/c1c[nH]c2ccccc12	i	i	i	i	i	i
Cn1cc(CNCC2CCCO2)c(-c2ccc(Oc3ccccc3)cc2)n1 (configuration not stated)	-7	i	i	i	i	i
CCCN(CCC)CCNC(=O)CCC(=O)Nc1ccc2nc(N3CCN(C)CC3)cc(C)c2c1	i	i	i	i	87	i
CC1CCN(S(=O)(=O)c2cc(Cl)ccc2Br)CC1	i	i	i	i	i	i
CCC(=O)N1CCN(CCN=CC2=C(O)CC(C)(C)CC2=O)CC1	i	i	i	i	i	i
CC(=O)N(C)c1ccc(N=NC2C(=O)N(C(N)=S)N=C2C)cc1 (configuration not stated)	i	i	i	i	i	i
COC(=O)C1=C(C)N(Cc2ccccc2)C(=S)N[C@H]1c1cccc(F)c1	-5	i	i	i	i	i
Cn1c(=O)c2c(nc(CN3CCc4ccccc4C3)n2Cc2cccc(Cl)c2)n(C)c1=O	i	i	i	73	i	i
COc1ccc(C(=O)C2CCCN(Cc3cccn3-c3nccs3)C2)cc1F (configuration not stated)	i	i	i	i	i	i
Cc1nn(-c2cc(C(F)(F)F)ccc2Cl)c2nc(C(F)(F)F)[nH]c(=O)c12	i	i	i	i	i	i
